Measurements from ChEMBL document CHEMBL1155236, “Identification of biphenyl-based hybrid molecules able to decrease the intracellular level of Bcl-2 protein in Bcl-2 overexpressing leukemia cells” (J Med Chem, 2009).
Activity calls are given as the source filed them. No cut-off for these calls is given here.

Tests used:
K562 [1] = experiment: Cell cycle arrest in human K562 cells by accumulation at G1 phase at 30 uM after 24 hrs using propidium iodide staining by FACS; type: functional
How it was run: (§1)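 K562 cells treated for 24, 48 or 72 h. Cells stained with propidium iodide and cell-cycle phase distribution analysed by flow cytometry against untreated cells. The sub-G0–G1 peak was taken as apoptotic.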

K562 [2] = experiment: Cell cycle arrest in human K562 cells by accumulation at S phase at 30 uM after 24 hrs using propidium iodide staining by FACS; type: functional; how it was run: as §1
K562 [3] = experiment: Cell cycle arrest in human K562 cells by accumulation at G2/M phase at 30 uM after 24 hrs using propidium iodide staining by FACS; type: functional; how it was run: as §1
K562 [4] = experiment: Cell cycle arrest in human K562 cells by accumulation at sub-G1 (apoptotic) phase at 30 uM after 24 hrs using propidium iodide staining by FACS; type: functional; how it was run: as §1
K562 [5] = experiment: Cell cycle arrest in human K562 cells by accumulation at G1 phase at 30 uM after 48 hrs using propidium iodide staining by FACS; type: functional; how it was run: as §1
K562 [6] = experiment: Cell cycle arrest in human K562 cells by accumulation at S phase at 30 uM after 48 hrs using propidium iodide staining by FACS; type: functional; how it was run: as §1
K562 [7] = experiment: Cell cycle arrest in human K562 cells by accumulation at G2/M phase at 30 uM after 48 hrs using propidium iodide staining by FACS; type: functional; how it was run: as §1
K562 [8] = experiment: Cell cycle arrest in human K562 cells by accumulation at sub-G1 (apoptotic) phase at 30 uM after 48 hrs using propidium iodide staining by FACS; type: functional; how it was run: as §1
K562 [9] = experiment: Cell cycle arrest in human K562 cells by accumulation at G1 phase at 30 uM after 72 hrs using propidium iodide staining by FACS; type: functional; how it was run: as §1
K562 [10] = experiment: Cell cycle arrest in human K562 cells by accumulation at S phase at 30 uM after 72 hrs using propidium iodide staining by FACS; type: functional; how it was run: as §1
K562 [11] = experiment: Cell cycle arrest in human K562 cells by accumulation at G2/M phase at 30 uM after 72 hrs using propidium iodide staining by FACS; type: functional; how it was run: as §1
K562 [12] = experiment: Cell cycle arrest in human K562 cells by accumulation at sub-G1 (apoptotic) phase at 30 uM after 72 hrs using propidium iodide staining by FACS; type: functional; how it was run: as §1
K562 [13] = experiment: Induction of apoptosis in human K562 cells assessed as decrease in Bcl-2 expression at 30 uM after 24 hrs by flow cytometry; type: functional; set-up: scale not given: the % may be the effect or the level left
How it was run: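 K562 cells cultured 24 h with compound at 30 μM or without (control). Intracellular Bcl-2 read by flow cytometry after staining with FITC-conjugated anti-Bcl-2 monoclonal antibody. Treated histograms compared with control histograms.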

HL-60 [14] = experiment: Induction of apoptosis in human HL60 cells assessed as induction of cell differentiation marker CD61 expression at 10 uM after 120 hrs by flow cytometry; type: functional, cell-based
How it was run: (§2)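 HL60 or K562 cells exposed to 10 μM compound or no compound (control) for 120 h (5 days). Surface CD11c and CD61 read by flow cytometry with PE- or FITC-conjugated monoclonal antibodies. Treated cells compared with untreated cells.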

HL-60 [15] = experiment: Induction of apoptosis in human HL60 cells assessed as induction of cell differentiation marker CD11c expression at 10 uM after 120 hrs by flow cytometry; type: functional, cell-based; how it was run: as §2
K562 [16] = experiment: Induction of apoptosis in human K562 cells assessed as induction of cell differentiation marker CD61 expression at 10 uM after 120 hrs by flow cytometry; type: functional, cell-based; how it was run: as §2
K562 [17] = experiment: Induction of apoptosis in human K562 cells assessed as induction of cell differentiation marker CD11c expression at 10 uM after 120 hrs by flow cytometry; type: functional, cell-based; how it was run: as §2
HL-60 [18] = experiment: Antiproliferative activity against human HL60 cells after 48 hrs by trypan blue method; type: functional, cell-based; settings: HL-60, 48 h
How it was run: (§3)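 Growth inhibition read by counting cells with an automatic cell counter after 48 h of compound exposure. IC50 is the concentration inhibiting 50% of cell growth.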

K562 [19] = experiment: Antiproliferative activity against human K562 cells after 48 hrs by trypan blue method; type: functional, cell-based; settings: K562, 48 h; how it was run: as §3
HL-60 [20] = experiment: Induction of apoptosis in human HL60 cells assessed as morphological changes after 48 hrs by annexin V assay; type: functional, cell-based; settings: HL-60, 48 h
How it was run: (§4)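 HL60 or K562 cells treated for 48 h. Apoptosis scored by morphological assay and annexin V test. AC50 is the concentration inducing apoptosis in 50% of cells.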

K562 [21] = experiment: Induction of apoptosis in human K562 cells assessed as morphological changes after 48 hrs by annexin V assay; type: functional, cell-based; settings: K562, 48 h; how it was run: as §4
[22] = Cytotoxicity against human lymphocytes after 48 hrs by trypan blue method; type: cell-based; settings: Lymphocyte; how it was run: as §3
K562 [23] = experiment: Cell cycle arrest in human K562 cells by accumulation at G1 phase at 130 uM after 24 hrs using propidium iodide staining by FACS; type: functional; how it was run: as §1
K562 [24] = experiment: Cell cycle arrest in human K562 cells by accumulation at S phase at 130 uM after 24 hrs using propidium iodide staining by FACS; type: functional; how it was run: as §1
K562 [25] = experiment: Cell cycle arrest in human K562 cells by accumulation at G2/M phase at 130 uM after 24 hrs using propidium iodide staining by FACS; type: functional; how it was run: as §1
K562 [26] = experiment: Cell cycle arrest in human K562 cells by accumulation at A phase at 130 uM after 24 hrs using propidium iodide staining by FACS; type: functional; how it was run: as §1
K562 [27] = experiment: Cell cycle arrest in human K562 cells by accumulation at G1 phase at 130 uM after 48 hrs using propidium iodide staining by FACS; type: functional; how it was run: as §1
K562 [28] = experiment: Cell cycle arrest in human K562 cells by accumulation at S phase at 130 uM after 48 hrs using propidium iodide staining by FACS; type: functional; how it was run: as §1
K562 [29] = experiment: Cell cycle arrest in human K562 cells by accumulation at G2/M phase at 130 uM after 48 hrs using propidium iodide staining by FACS; type: functional; how it was run: as §1
K562 [30] = experiment: Cell cycle arrest in human K562 cells by accumulation at A phase at 130 uM after 48 hrs using propidium iodide staining by FACS; type: functional; how it was run: as §1
K562 [31] = experiment: Cell cycle arrest in human K562 cells by accumulation at G1 phase at 130 uM after 72 hrs using propidium iodide staining by FACS; type: functional; how it was run: as §1
K562 [32] = experiment: Cell cycle arrest in human K562 cells by accumulation at S phase at 130 uM after 72 hrs using propidium iodide staining by FACS; type: functional; how it was run: as §1
K562 [33] = experiment: Cell cycle arrest in human K562 cells by accumulation at G2/M phase at 130 uM after 72 hrs using propidium iodide staining by FACS; type: functional; how it was run: as §1
K562 [34] = experiment: Cell cycle arrest in human K562 cells by accumulation at A phase at 130 uM after 72 hrs using propidium iodide staining by FACS; type: functional; how it was run: as §1

SMILES: O=C1C[C@H](c2ccc(-c3ccc(CO)cc3)cc2)C2(C(=O)c3ccccc3C2=O)[C@H](c2ccccc2)C1
- Activity (K562 [1]): 47%
- Activity (K562 [2]): 34%
- Activity (K562 [3]): 19%
- Activity (K562 [4]): 4%
- Activity (K562 [5]): 48%
- Activity (K562 [6]): 30%
- Activity (K562 [7]): 22%
- Activity (K562 [8]): 6%
- Activity (K562 [9]): 48%
- Activity (K562 [10]): 32%
- Activity (K562 [11]): 20%
- Activity (K562 [12]): 11%
- Activity (K562 [13]): 4.3%
- Activity (HL-60 [14]): Active
- Activity (HL-60 [15]): Active
- Activity (K562 [16]): inactive
- Activity (K562 [17]): inactive
- IC50 (HL-60 [18]): 6 µM
- IC50 (K562 [19]): 14 µM
- AC50 (HL-60 [20]; read-out: AC50): 12 µM
- AC50 (K562 [21]): 80 µM
- IC50 ([22]; read-out: IC50): 286 µM

SMILES: CC1(C)OC(=O)C2(C(=O)O1)[C@@H](c1ccc(O)cc1)CC(=O)C[C@H]2c1ccc(O)cc1
- IC50 (HL-60 [18]): 87 µM
- IC50 (K562 [19]): > 100 µM

SMILES: O=C1C[C@H](c2ccccc2)C2(C(=O)c3ccccc3C2=O)[C@H](c2ccccc2)C1
- Activity (K562 [23]): 27%
- Activity (K562 [24]): 61%
- Activity (K562 [25]): 12%
- Activity (K562 [26]): 13%
- Activity (K562 [27]): 26%
- Activity (K562 [28]): 40%
- Activity (K562 [29]): 34%
- Activity (K562 [30]): 18%
- Activity (K562 [31]): 7%
- Activity (K562 [32]): 21%
- Activity (K562 [33]): 72%
- Activity (K562 [34]): 20%
- IC50 (HL-60 [18]): 20 µM
- IC50 (K562 [19]): 98 µM

SMILES: O=C1C[C@H](c2ccc(O)cc2)C2(C(=O)c3ccccc3C2=O)[C@H](c2ccc(O)cc2)C1
- IC50 (HL-60 [18]): 28 µM
- IC50 (K562 [19]): 73 µM

SMILES: O=C1C[C@H](c2ccc(-c3ccc(O)cc3)cc2)C2(C(=O)c3ccccc3C2=O)[C@H](c2ccccc2)C1
- Activity (K562 [1]): 44%
- Activity (K562 [2]): 39%
- Activity (K562 [3]): 17%
- Activity (K562 [4]): 4%
- Activity (K562 [5]): 35%
- Activity (K562 [6]): 61%
- Activity (K562 [7]): 4%
- Activity (K562 [8]): 53%
- Activity (K562 [9]): 34%
- Activity (K562 [10]): 61%
- Activity (K562 [11]): 2%
- Activity (K562 [12]): 55%
- Activity (K562 [13]): 32.8%
- IC50 (HL-60 [18]): 6 µM
- IC50 (K562 [19]): 8 µM
- AC50 (HL-60 [20]; read-out: AC50): 11 µM
- AC50 (K562 [21]; read-out: AC50): 25 µM
- IC50 ([22]; read-out: IC50): 215 µM

SMILES: Oc1ccc(-c2cc(O)cc(O)c2)cc1
- IC50 (HL-60 [18]): > 80 µM
- IC50 (K562 [19]): > 80 µM
- AC50 (HL-60 [20]): > 80 µM
- AC50 (K562 [21]; read-out: AC50): > 80 µM

SMILES: CC1(C)OC(=O)C2(C(=O)O1)[C@@H](c1ccc(-c3ccc(-c4ccc(O)cc4)cc3)cc1)CC(=O)C[C@H]2c1ccccc1
- Activity (K562 [1]): 65%
- Activity (K562 [2]): 26%
- Activity (K562 [3]): 11%
- Activity (K562 [4]): 2%
- Activity (K562 [5]): 72%
- Activity (K562 [6]): 22%
- Activity (K562 [7]): 6%
- Activity (K562 [8]): 2%
- Activity (K562 [9]): 72%
- Activity (K562 [10]): 20%
- Activity (K562 [11]): 8%
- Activity (K562 [12]): 2%
- Activity (K562 [13]): 4.9%
- Activity (HL-60 [14]): Active
- Activity (HL-60 [15]): Active
- Activity (K562 [16]): inactive
- Activity (K562 [17]): inactive
- IC50 (HL-60 [18]): 16 µM
- IC50 (K562 [19]): 8 µM
- AC50 (HL-60 [20]; read-out: AC50): 32 µM
- AC50 (K562 [21]; read-out: AC50): > 100 µM
- IC50 ([22]; read-out: IC50): 185 µM

SMILES: CC1(C)OC(=O)C2(C(=O)O1)[C@@H](c1ccc(-c3ccc(O)cc3)cc1)CC(=O)C[C@H]2c1ccccc1
- Activity (K562 [1]): 46%
- Activity (K562 [2]): 43%
- Activity (K562 [3]): 11%
- Activity (K562 [4]): 7%
- Activity (K562 [5]): 39%
- Activity (K562 [6]): 52%
- Activity (K562 [7]): 9%
- Activity (K562 [8]): 46%
- Activity (K562 [9]): 37%
- Activity (K562 [10]): 54%
- Activity (K562 [11]): 9%
- Activity (K562 [12]): 47%
- Activity (K562 [13]): 31.2%
- IC50 (HL-60 [18]): 8 µM
- IC50 (K562 [19]): 9 µM
- AC50 (HL-60 [20]): 16 µM
- AC50 (K562 [21]): 33 µM
- IC50 [22]: 172 µM
